# ChEMBL document CHEMBL1153736, “Application of ring-closing metathesis macrocyclization to the development of Tsg101-binding antagonists” (Bioorg Med Chem Lett, 2010)
# Numbered stars: 1 amine (or outer) side, 2 acyl side, 3 side chain; on linkers, the order of the positions; unused ones are H or OH. Bridge positions count the residues as written; N and C are the ends. Square brackets hold non-standard residues; d marks the D form. Peptide text beside a SMILES is read from it. * marks the point of attachment. Fluorescein(5-NHCS) = O=C1OC2(c3ccc(O)cc3Oc3cc(O)ccc32)c2cc(NC(=S)*)ccc21; Gly(N-but-3-enyl) = O=C(CN(CCC=[*:3])[*:1])[*:2]; X3 = O=C(CN(CCCCCCC=[*:3])[*:1])[*:2]; N(7-octenyl)Gly = C=CCCCCCCNCC(=O)O; X1 = O=C(CN(CCCC=[*:3])[*:1])[*:2]; X2 = O=C(CN(CC=[*:3])[*:1])[*:2]; Ava = NCCCCC(=O)O
# System: HeLa
# Assay: Cellular uptake in human HeLa cells assessed as fluorescence intensity by FACS analysis relative to control
# Format: ADME, cell-based
# Settings: in the assay text read “fluorescence microscopy” for “FACS analysis”
# Summary of the method: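 Uptake of FITC-tagged peptide-peptoid hybrids was measured by fluorescence microscopy. The value is the average fluorescence intensity of treated cells, quantified from at least 20 cells taken from 4–6 fields, each field holding about 5 cells.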
row,Drug uptake [%],Molecule
1,328,C[C@@H]1NC(=O)[C@H]([C@@H](C)O)NC(=O)[C@@H]2CCCN2C(=O)[C@H](CCC(=O)O)NC(=O)CN(C(=O)CCCCNC(=S)Nc2ccc3c(c2)C2(OC3=O)c3ccc(O)cc3Oc3cc(O)ccc32)CCCCCC/C=C\CCCCCCN(CC(N)=O)C(=O)[C@H](CCC(=O)O)NC(=O)[C@@H]2CCCN2C(=O)[C@@H]2CCCN2C1=O
2,77,C[C@@H]1NC(=O)[C@H]([C@@H](C)O)NC(=O)[C@@H]2CCCN2C(=O)CN(C(=O)[C@@H]2CCCN2C(=O)CCCCNC(=S)Nc2ccc3c(c2)C2(OC3=O)c3ccc(O)cc3Oc3cc(O)ccc32)CC/C=C\CCCCCCN(CC(N)=O)C(=O)[C@H](CCC(=O)O)NC(=O)[C@@H]2CCCN2C(=O)[C@@H]2CCCN2C1=O
3,199,C[C@@H]1NC(=O)[C@H]([C@@H](C)O)NC(=O)[C@@H]2CCCN2C(=O)CN(C(=O)[C@@H]2CCCN2C(=O)CCCCNC(=S)Nc2ccc3c(c2)C2(OC3=O)c3ccc(O)cc3Oc3cc(O)ccc32)CCCCCC/C=C\CCCCCCN(CC(N)=O)C(=O)[C@H](CCC(=O)O)NC(=O)[C@@H]2CCCN2C(=O)[C@@H]2CCCN2C1=O
4,98,C=CCN(CC(N)=O)C(=O)[C@H](CCC(=O)O)NC(=O)[C@@H]1CCCN1C(=O)[C@@H]1CCCN1C(=O)[C@H](C)NC(=O)[C@@H](NC(=O)[C@@H]1CCCN1C(=O)CN(CC=C)C(=O)[C@@H]1CCCN1C(=O)CCCCNC(=S)Nc1ccc2c(c1)C1(OC2=O)c2ccc(O)cc2Oc2cc(O)ccc21)[C@@H](C)O
5,100,C[C@@H]1NC(=O)[C@H]([C@@H](C)O)NC(=O)[C@@H]2CCCN2C(=O)[C@H](CCC(=O)O)NC(=O)CN(C(=O)CCCCNC(=S)Nc2ccc3c(c2)C2(OC3=O)c3ccc(O)cc3Oc3cc(O)ccc32)CC/C=C\CCCCCCN(CC(N)=O)C(=O)[C@H](CCC(=O)O)NC(=O)[C@@H]2CCCN2C(=O)[C@@H]2CCCN2C1=O
6,35,C=CCCCCCCN(CC(=O)N[C@@H](CCC(=O)O)C(=O)N1CCC[C@H]1C(=O)N[C@H](C(=O)N[C@@H](C)C(=O)N1CCC[C@H]1C(=O)N1CCC[C@H]1C(=O)N[C@@H](CCC(=O)O)C(=O)N(CCCCCCC=C)CC(N)=O)[C@@H](C)O)C(=O)CCCCNC(=S)Nc1ccc2c(c1)C1(OC2=O)c2ccc(O)cc2Oc2cc(O)ccc21
7,42,C=CCCCCCCN(CC(N)=O)C(=O)[C@H](CCC(=O)O)NC(=O)[C@@H]1CCCN1C(=O)[C@@H]1CCCN1C(=O)[C@H](C)NC(=O)[C@@H](NC(=O)[C@@H]1CCCN1C(=O)CN(CCCCCCC=C)C(=O)[C@@H]1CCCN1C(=O)CCCCNC(=S)Nc1ccc2c(c1)C1(OC2=O)c2ccc(O)cc2Oc2cc(O)ccc21)[C@@H](C)O
8,74,"C=CCN(CC(=O)N[C@@H](CCC(=O)O)C(=O)N1CCC[C@H]1C(=O)N[C@H](C(=O)N[C@@H](C)C(=O)N1CCC[C@H]1C(=O)N1CCC[C@H]1C(=O)N[C@@H](CCC(=O)O)C(=O)N(CC=C)CC(N)=O)[C@@H](C)O)C(=O)CCCCNC(=S)Nc1ccc2c(c1)C1(OC2=O)c2ccc(O)cc2Oc2cc(O)ccc21 (stereo in doubt; 1'-(1,1))"
9,76,C[C@@H]1NC(=O)[C@H]([C@@H](C)O)NC(=O)[C@@H]2CCCN2C(=O)CN(C(=O)[C@@H]2CCCN2C(=O)CCCCNC(=S)Nc2ccc3c(c2)C2(OC3=O)c3ccc(O)cc3Oc3cc(O)ccc32)CC/C=C/CCCCCCN(CC(=O)N[C@@H](CCC(=O)O)C(N)=O)C(=O)[C@@H]2CCCN2C(=O)[C@@H]2CCCN2C1=O ({Fluorescein(5-NHCS)-Ava}-P[Gly(N-but-3-enyl)]PTAPP[X3]E-NH2; staple (E) 2-8)
10,45,C=CCCCCCCN(CC(=O)N1CCC[C@H]1C(=O)N[C@H](C(=O)N[C@@H](C)C(=O)N1CCC[C@H]1C(=O)N1CCC[C@H]1C(=O)N(CCCCCCC=C)CC(=O)N[C@@H](CCC(=O)O)C(N)=O)[C@@H](C)O)C(=O)[C@@H]1CCCN1C(=O)CCCCNC(=S)Nc1ccc2c(c1)C1(OC2=O)c2ccc(O)cc2Oc2cc(O)ccc21 ({Fluorescein(5-NHCS)-Ava}-P[N(7-octenyl)Gly]PTAPP[N(7-octenyl)Gly]E-NH2)
11,200,C[C@@H]1NC(=O)[C@H]([C@@H](C)O)NC(=O)[C@@H]2CCCN2C(=O)CN(C(=O)[C@@H]2CCCN2C(=O)CCCCNC(=S)Nc2ccc3c(c2)C2(OC3=O)c3ccc(O)cc3Oc3cc(O)ccc32)CCCCCC/C=C\CCCCCCN(CC(=O)N[C@@H](CCC(=O)O)C(N)=O)C(=O)[C@@H]2CCCN2C(=O)[C@@H]2CCCN2C1=O ({Fluorescein(5-NHCS)-Ava}-P[X3]PTAPP[X3]E-NH2; staple (Z) 2-8)
12,100,C[C@@H]1NC(=O)[C@H]([C@@H](C)O)NC(=O)[C@@H]2CCCN2C(=O)[C@H](CCC(=O)O)NC(=O)CN(C(=O)CCCCNC(=S)Nc2ccc3c(c2)C2(OC3=O)c3ccc(O)cc3Oc3cc(O)ccc32)CC/C=C/CCCCCCN(CC(=O)N[C@@H](CCC(=O)O)C(N)=O)C(=O)[C@@H]2CCCN2C(=O)[C@@H]2CCCN2C1=O ({Fluorescein(5-NHCS)-Ava}-[Gly(N-but-3-enyl)]EPTAPP[X3]E-NH2; staple (E) 1-8)
13,40,C=CCCCCCCN(CC(=O)N[C@@H](CCC(=O)O)C(=O)N1CCC[C@H]1C(=O)N[C@H](C(=O)N[C@@H](C)C(=O)N1CCC[C@H]1C(=O)N1CCC[C@H]1C(=O)N(CCCCCCC=C)CC(=O)N[C@@H](CCC(=O)O)C(N)=O)[C@@H](C)O)C(=O)CCCCNC(=S)Nc1ccc2c(c1)C1(OC2=O)c2ccc(O)cc2Oc2cc(O)ccc21 ({Fluorescein(5-NHCS)-Ava}-[N(7-octenyl)Gly]EPTAPP[N(7-octenyl)Gly]E-NH2)
14,74,H-PEPTAPPEE-OH

# Molecular target: T1, Tumor susceptibility gene 101 protein (Homo sapiens, UniProt Q99816)
# T1 sequence (Q99816 whole entry): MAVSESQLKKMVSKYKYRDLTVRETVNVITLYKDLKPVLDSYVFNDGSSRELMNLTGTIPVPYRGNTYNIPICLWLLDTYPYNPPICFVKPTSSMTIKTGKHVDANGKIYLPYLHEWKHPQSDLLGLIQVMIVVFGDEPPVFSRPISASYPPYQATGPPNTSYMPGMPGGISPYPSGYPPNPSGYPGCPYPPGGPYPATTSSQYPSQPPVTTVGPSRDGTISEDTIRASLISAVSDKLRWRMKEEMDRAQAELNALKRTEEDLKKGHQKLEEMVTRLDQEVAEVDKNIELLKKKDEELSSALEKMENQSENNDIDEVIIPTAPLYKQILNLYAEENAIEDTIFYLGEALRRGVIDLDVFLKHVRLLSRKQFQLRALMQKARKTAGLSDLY
# Assay: Binding affinity to ubiquitin E2 variant domain of human Tsg101 by fluorescent anisotropy
# Settings: not given
row,Kd [µM],Molecule
1,> 500,C[C@@H]1NC(=O)[C@H]([C@@H](C)O)NC(=O)[C@@H]2CCCN2C(=O)[C@H](CCC(=O)O)NC(=O)CN(C(=O)CCCCNC(=S)Nc2ccc3c(c2)C2(OC3=O)c3ccc(O)cc3Oc3cc(O)ccc32)CCC/C=C\CN(CC(N)=O)C(=O)[C@H](CCC(=O)O)NC(=O)[C@@H]2CCCN2C(=O)[C@@H]2CCCN2C1=O
2,> 500,C[C@@H]1NC(=O)[C@H]([C@@H](C)O)NC(=O)[C@@H]2CCCN2C(=O)[C@H](CCC(=O)O)NC(=O)CN(C(=O)CCCCNC(=S)Nc2ccc3c(c2)C2(OC3=O)c3ccc(O)cc3Oc3cc(O)ccc32)CCCCC/C=C\CN(CC(N)=O)C(=O)[C@H](CCC(=O)O)NC(=O)[C@@H]2CCCN2C(=O)[C@@H]2CCCN2C1=O
3,108,C[C@@H]1NC(=O)[C@H]([C@@H](C)O)NC(=O)[C@@H]2CCCN2C(=O)CN(C(=O)[C@@H]2CCCN2C(=O)CCCCNC(=S)Nc2ccc3c(c2)C2(OC3=O)c3ccc(O)cc3Oc3cc(O)ccc32)CCCCC=CCN(CC(N)=O)C(=O)[C@H](CCC(=O)O)NC(=O)[C@@H]2CCCN2C(=O)[C@@H]2CCCN2C1=O
4,> 500,C[C@@H]1NC(=O)[C@H]([C@@H](C)O)NC(=O)[C@@H]2CCCN2C(=O)[C@H](CCC(=O)O)NC(=O)CN(C(=O)CCCCNC(=S)Nc2ccc3c(c2)C2(OC3=O)c3ccc(O)cc3Oc3cc(O)ccc32)CCC=CCN(CC(N)=O)C(=O)[C@H](CCC(=O)O)NC(=O)[C@@H]2CCCN2C(=O)[C@@H]2CCCN2C1=O
5,> 500,C[C@@H]1NC(=O)[C@H]([C@@H](C)O)NC(=O)[C@@H]2CCCN2C(=O)[C@H](CCC(=O)O)NC(=O)CN(C(=O)CCCCNC(=S)Nc2ccc3c(c2)C2(OC3=O)c3ccc(O)cc3Oc3cc(O)ccc32)CCCC/C=C\CN(CC(N)=O)C(=O)[C@H](CCC(=O)O)NC(=O)[C@@H]2CCCN2C(=O)[C@@H]2CCCN2C1=O
6,106,C[C@@H]1NC(=O)[C@H]([C@@H](C)O)NC(=O)[C@@H]2CCCN2C(=O)[C@H](CCC(=O)O)NC(=O)CN(C(=O)CCCCNC(=S)Nc2ccc3c(c2)C2(OC3=O)c3ccc(O)cc3Oc3cc(O)ccc32)CCC/C=C\CCCCCCN(CC(N)=O)C(=O)[C@H](CCC(=O)O)NC(=O)[C@@H]2CCCN2C(=O)[C@@H]2CCCN2C1=O
7,171,C[C@@H]1NC(=O)[C@H]([C@@H](C)O)NC(=O)[C@@H]2CCCN2C(=O)CN(C(=O)[C@@H]2CCCN2C(=O)CCCCNC(=S)Nc2ccc3c(c2)C2(OC3=O)c3ccc(O)cc3Oc3cc(O)ccc32)CC/C=C\CN(CC(=O)N[C@@H](CCC(=O)O)C(N)=O)C(=O)[C@@H]2CCCN2C(=O)[C@@H]2CCCN2C1=O ({Fluorescein(5-NHCS)-Ava}-P[Gly(N-but-3-enyl)]PTAPP[X2]E-NH2; staple (Z) 2-8)
8,> 500,C[C@@H]1NC(=O)[C@H]([C@@H](C)O)NC(=O)[C@@H]2CCCN2C(=O)CN(C(=O)[C@@H]2CCCN2C(=O)CCCCNC(=S)Nc2ccc3c(c2)C2(OC3=O)c3ccc(O)cc3Oc3cc(O)ccc32)CCCC=CCN(CC(=O)N[C@@H](CCC(=O)O)C(N)=O)C(=O)[C@@H]2CCCN2C(=O)[C@@H]2CCCN2C1=O ({Fluorescein(5-NHCS)-Ava}-P[X1]PTAPP[X2]E-NH2; staple 2-8)
9,218,C[C@@H]1NC(=O)[C@H]([C@@H](C)O)NC(=O)[C@@H]2CCCN2C(=O)CN(C(=O)[C@@H]2CCCN2C(=O)CCCCNC(=S)Nc2ccc3c(c2)C2(OC3=O)c3ccc(O)cc3Oc3cc(O)ccc32)C/C=C\CN(CC(=O)N[C@@H](CCC(=O)O)C(N)=O)C(=O)[C@@H]2CCCN2C(=O)[C@@H]2CCCN2C1=O ({Fluorescein(5-NHCS)-Ava}-P[X2]PTAPP[X2]E-NH2; staple (Z) 2-8)
